Measured values taken from ChEMBL document CHEMBL3627681, “Synthesis and biological evaluation of 1,3-diaryl pyrazole derivatives as potential antibacterial and anti-inflammatory agents” (2015).
Converted amounts (≈) assume the structure as drawn.

system: Staphylococcus aureus; test: Antibacterial activity against Staphylococcus aureus 209 after 24 hrs by two-fold serial dilution method; assay type: functional; conditions: Staphylococcus aureus, 209, 24 h
Outline: (§1)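 Broth microdilution in Mueller-Hinton broth. Bacteria grown to mid-log phase, diluted 1000-fold, and inoculated at 10⁵ CFU/mL. Test compounds in DMSO, final DMSO not above 0.05%, final concentrations 64-0.5 µg/mL. Incubation 24 h at 37 °C, growth read as absorbance at 650 nm. MIC taken as the lowest concentration giving complete growth inhibition. Run three times.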

SMILES	MIC
O=C(N/N=C/c1cn(-c2ccc([N+](=O)[O-])cc2[N+](=O)[O-])nc1-c1cccc(Br)c1)c1ccco1	> 64 µg/mL
N=C(N)N/N=C/c1cn(-c2ccccc2)nc1-c1ccc(Br)cc1	8 µg/mL (≈ 20.9 µM)
COc1c(N2CCNC(C)C2)c(F)cc2c(=O)c(C(=O)O)cn(C3CC3)c12 (centres undefined) [GATIFLOXACIN]	2 µg/mL (≈ 5.33 µM)

system: Staphylococcus aureus; test: Antibacterial activity against Staphylococcus aureus 503 after 24 hrs by two-fold serial dilution method; assay type: functional; conditions: Staphylococcus aureus, 503, 24 h; outline: as §1

SMILES	MIC
O=C(N/N=C/c1cn(-c2ccc([N+](=O)[O-])cc2[N+](=O)[O-])nc1-c1cccc(Br)c1)c1ccco1	> 64 µg/mL
N=C(N)N/N=C/c1cn(-c2ccccc2)nc1-c1ccc(Br)cc1	4 µg/mL (≈ 10.4 µM)
COc1c(N2CCNC(C)C2)c(F)cc2c(=O)c(C(=O)O)cn(C3CC3)c12 (centres undefined) [GATIFLOXACIN]	2 µg/mL (≈ 5.33 µM)

system: Candida albicans; test: Antifungal activity against Candida albicans 7535 by two-fold serial dilution method; assay type: functional; conditions: not given

SMILES	MIC
O=C(N/N=C/c1cn(-c2ccc([N+](=O)[O-])cc2[N+](=O)[O-])nc1-c1cccc(Br)c1)c1ccco1	> 64 µg/mL
N=C(N)N/N=C/c1cn(-c2ccccc2)nc1-c1ccc(Br)cc1	4 µg/mL (≈ 10.4 µM)
COc1c(N2CCNC(C)C2)c(F)cc2c(=O)c(C(=O)O)cn(C3CC3)c12 (centres undefined) [GATIFLOXACIN]	0.5 µg/mL (≈ 1.33 µM)

system: Escherichia coli; test: Antibacterial activity against Escherichia coli KCTC 1924 after 24 hrs by two-fold serial dilution method; assay type: functional; conditions: KCTC 1924, 24 h
Outline: (§2)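 Broth microdilution in Mueller-Hinton broth over final concentrations of 64–0.5. Bacteria were grown to mid-log phase and diluted 1000-fold, then inoculated at 10⁵ CFU/mL. Compounds were dissolved in DMSO, with final DMSO at most 0.05%. Plates were incubated 24 h at 37 °C and growth read as absorbance at 650 nm. MIC is the concentration giving complete growth inhibition. Three independent runs.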

SMILES	MIC
O=C(N/N=C/c1cn(-c2ccc([N+](=O)[O-])cc2[N+](=O)[O-])nc1-c1cccc(Br)c1)c1ccco1	> 64 µg/mL
N=C(N)N/N=C/c1cn(-c2ccccc2)nc1-c1ccc(Br)cc1	8 µg/mL (≈ 20.9 µM)
COc1c(N2CCNC(C)C2)c(F)cc2c(=O)c(C(=O)O)cn(C3CC3)c12 (centres undefined) [GATIFLOXACIN]	2 µg/mL (≈ 5.33 µM)

system: Staphylococcus aureus; test: Antibacterial activity against methicillin-resistant Staphylococcus aureus CCARM 3506 after 24 hrs by two-fold serial dilution method; assay type: functional; conditions: CCARM 3506, 24 h; outline: as §1

SMILES	MIC
O=C(N/N=C/c1cn(-c2ccc([N+](=O)[O-])cc2[N+](=O)[O-])nc1-c1cccc(Br)c1)c1ccco1	> 64 µg/mL
N=C(N)N/N=C/c1cn(-c2ccccc2)nc1-c1ccc(Br)cc1	4 µg/mL (≈ 10.4 µM)
COc1c(N2CCNC(C)C2)c(F)cc2c(=O)c(C(=O)O)cn(C3CC3)c12 (centres undefined) [GATIFLOXACIN]	2 µg/mL (≈ 5.33 µM)

system: Staphylococcus aureus; test: Antibacterial activity against quinolone-resistant Staphylococcus aureus CCARM 3519 after 24 hrs by two-fold serial dilution method; assay type: functional; conditions: CCARM 3519, 24 h; outline: as §1

SMILES	MIC
O=C(N/N=C/c1cn(-c2ccc([N+](=O)[O-])cc2[N+](=O)[O-])nc1-c1cccc(Br)c1)c1ccco1	> 64 µg/mL
N=C(N)N/N=C/c1cn(-c2ccccc2)nc1-c1ccc(Br)cc1	16 µg/mL (≈ 41.7 µM)
COc1c(N2CCNC(C)C2)c(F)cc2c(=O)c(C(=O)O)cn(C3CC3)c12 (centres undefined) [GATIFLOXACIN]	4 µg/mL (≈ 10.7 µM)

system: Staphylococcus aureus; test: Antibacterial activity against methicillin-resistant Staphylococcus aureus CCARM 3167 after 24 hrs by two-fold serial dilution method; assay type: functional; conditions: CCARM 3167, 24 h; outline: as §1

SMILES	MIC
O=C(N/N=C/c1cn(-c2ccc([N+](=O)[O-])cc2[N+](=O)[O-])nc1-c1cccc(Br)c1)c1ccco1	> 64 µg/mL
N=C(N)N/N=C/c1cn(-c2ccccc2)nc1-c1ccc(Br)cc1	8 µg/mL (≈ 20.9 µM)
COc1c(N2CCNC(C)C2)c(F)cc2c(=O)c(C(=O)O)cn(C3CC3)c12 (centres undefined) [GATIFLOXACIN]	2 µg/mL (≈ 5.33 µM)

system: Pseudomonas aeruginosa; test: Antibacterial activity against Pseudomonas aeruginosa 2004 after 24 hrs by two-fold serial dilution method; assay type: functional; conditions: Pseudomonas aeruginosa, 2004, 24 h; outline: as §2

SMILES	MIC
O=C(N/N=C/c1cn(-c2ccc([N+](=O)[O-])cc2[N+](=O)[O-])nc1-c1cccc(Br)c1)c1ccco1	> 64 µg/mL
N=C(N)N/N=C/c1cn(-c2ccccc2)nc1-c1ccc(Br)cc1	> 64 µg/mL
COc1c(N2CCNC(C)C2)c(F)cc2c(=O)c(C(=O)O)cn(C3CC3)c12 (centres undefined) [GATIFLOXACIN]	1 µg/mL (≈ 2.66 µM)

system: Salmonella typhimurium; test: Antibacterial activity against Salmonella typhimurium 2421 after 24 hrs by two-fold serial dilution method; assay type: functional, Salmonella enterica subsp. enterica serovar Typhimurium; conditions: Salmonella enterica, 2421, 24 h; outline: as §2

SMILES	MIC
O=C(N/N=C/c1cn(-c2ccc([N+](=O)[O-])cc2[N+](=O)[O-])nc1-c1cccc(Br)c1)c1ccco1	> 64 µg/mL
N=C(N)N/N=C/c1cn(-c2ccccc2)nc1-c1ccc(Br)cc1	> 64 µg/mL
COc1c(N2CCNC(C)C2)c(F)cc2c(=O)c(C(=O)O)cn(C3CC3)c12 (centres undefined) [GATIFLOXACIN]	0.5 µg/mL (≈ 1.33 µM)

system: Staphylococcus aureus; test: Antibacterial activity against quinolone-resistant Staphylococcus aureus CCARM 3505 after 24 hrs by two-fold serial dilution method; assay type: functional; conditions: CCARM 3505, 24 h; outline: as §1

SMILES	MIC
O=C(N/N=C/c1cn(-c2ccc([N+](=O)[O-])cc2[N+](=O)[O-])nc1-c1cccc(Br)c1)c1ccco1	> 64 µg/mL
N=C(N)N/N=C/c1cn(-c2ccccc2)nc1-c1ccc(Br)cc1	16 µg/mL (≈ 41.7 µM)
COc1c(N2CCNC(C)C2)c(F)cc2c(=O)c(C(=O)O)cn(C3CC3)c12 (centres undefined) [GATIFLOXACIN]	8 µg/mL (≈ 21.3 µM)

system: Pseudomonas aeruginosa; test: Antibacterial activity against Pseudomonas aeruginosa 2742 after 24 hrs by two-fold serial dilution method; assay type: functional; conditions: Pseudomonas aeruginosa, 2742, 24 h; outline: as §2

SMILES	MIC
O=C(N/N=C/c1cn(-c2ccc([N+](=O)[O-])cc2[N+](=O)[O-])nc1-c1cccc(Br)c1)c1ccco1	> 64 µg/mL
N=C(N)N/N=C/c1cn(-c2ccccc2)nc1-c1ccc(Br)cc1	> 64 µg/mL
COc1c(N2CCNC(C)C2)c(F)cc2c(=O)c(C(=O)O)cn(C3CC3)c12 (centres undefined) [GATIFLOXACIN]	1 µg/mL (≈ 2.66 µM)

system: Mus musculus; test: Antiinflammatory activity in mouse assessed as inhibition of xylene-induced ear edema at 50 mg/kg, ip administered 30 mins before xylene challenge relative to control; assay type: functional; conditions: not given
Outline: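 Mice received compound freshly dissolved in DMSO, 50 mg/kg ip at 0.05 mL/20 g body weight; vehicle controls got DMSO alone. After 30 min, 20 µL xylene was applied to the right ear. After a further 30 min, 7 mm plugs were cut from treated and untreated ears and edema taken as their weight difference. Result is % edema reduction versus vehicle controls.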

SMILES	inhibition in vivo at 50 mg/kg
O=C(N/N=C/c1cn(-c2ccc([N+](=O)[O-])cc2[N+](=O)[O-])nc1-c1cccc(Br)c1)c1ccco1	25.3%
N=C(N)N/N=C/c1cn(-c2ccccc2)nc1-c1ccc(Br)cc1	42.8%

system: Streptococcus mutans; test: Antibacterial activity against Streptococcus mutans 3065 after 24 hrs by two-fold serial dilution method; assay type: functional; conditions: Streptococcus mutans, 3065, 24 h; outline: as §2

SMILES	MIC
O=C(N/N=C/c1cn(-c2ccc([N+](=O)[O-])cc2[N+](=O)[O-])nc1-c1cccc(Br)c1)c1ccco1	> 64 µg/mL
N=C(N)N/N=C/c1cn(-c2ccccc2)nc1-c1ccc(Br)cc1	> 64 µg/mL
COc1c(N2CCNC(C)C2)c(F)cc2c(=O)c(C(=O)O)cn(C3CC3)c12 (centres undefined) [GATIFLOXACIN]	0.5 µg/mL (≈ 1.33 µM)

system: Staphylococcus aureus; test: Antibacterial activity against Staphylococcus aureus RN4220 after 24 hrs by two-fold serial dilution method; assay type: functional; conditions: RN4220, 24 h; outline: as §1

SMILES	MIC
O=C(N/N=C/c1cn(-c2ccc([N+](=O)[O-])cc2[N+](=O)[O-])nc1-c1cccc(Br)c1)c1ccco1	> 64 µg/mL
N=C(N)N/N=C/c1cn(-c2ccccc2)nc1-c1ccc(Br)cc1	4 µg/mL (≈ 10.4 µM)
COc1c(N2CCNC(C)C2)c(F)cc2c(=O)c(C(=O)O)cn(C3CC3)c12 (centres undefined) [GATIFLOXACIN]	0.25 µg/mL (≈ 0.666 µM)

system: Escherichia coli; test: Antibacterial activity against Escherichia coli CCARM 1356 after 24 hrs by two-fold serial dilution method; assay type: functional; conditions: CCARM 1356, 24 h; outline: as §2

SMILES	MIC
O=C(N/N=C/c1cn(-c2ccc([N+](=O)[O-])cc2[N+](=O)[O-])nc1-c1cccc(Br)c1)c1ccco1	> 64 µg/mL
N=C(N)N/N=C/c1cn(-c2ccccc2)nc1-c1ccc(Br)cc1	> 64 µg/mL
COc1c(N2CCNC(C)C2)c(F)cc2c(=O)c(C(=O)O)cn(C3CC3)c12 (centres undefined) [GATIFLOXACIN]	16 µg/mL (≈ 42.6 µM)
